AP complement: orthogonal test for alternative complement pathway inhibitors; Human serum alternative complement pathway, LPS-coated ELISA, C3 deposition; tested in compound mixtures; inhibition, % at 5 µM; actives 0.08% (n = 62,000);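 active means inhibition above 30% in each of the two pooled mixtures holding the compound, so the lower value exceeds 30%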;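 further: 0% = serum in Mg-EGTA without compound and 100% = EDTA serum blank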
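Test system – human serum alternative complement pathway, C3 deposition on LPS-coated wells · Buffer or medium – diluted human serum in Mg2+-EGTA GVB++ · Compound dosing – 5 µM each compound, pools of ten, 50 µM per pool · Schedule – 1 h serum-compound exposure at 37 °C · Measured by – Anti-C3 ELISA, OD 450 nm · Read-out basis – percent inhibition of C3 deposition onto LPS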
Ec RNAP inh: blocks E. coli RNA polymerase transcription; P0A8V2; fluorescence transcription assay; inhibition, %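 (tested at 10 µM)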; actives 0.2% (n = 62,000); in the data active means inhibition above about 20%;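 further: 0% = enzyme without compound and 100% = no enzyme blank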
BAP1 block: inhibitors of human BAP1 deubiquitinase. Q92560. recombinant BAP1, Ub-AMC hydrolysis fluorescence kinetic; hits give low values. calls only at 20 µM. actives 0.48% (n = 72,000). AID 436;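 active means activity remaining at or below 50% of control, provided the compound also passes the data quality filters; inactive means the rest, including low values that fail the filters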;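 further: 100% = DMSO wells rate and 0% = substrate alone blank rate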
BAP1 inh conf: confirmation of human BAP1 enzyme inhibitors | actives 8% (n = 310) | % of control activity, % at 20 µM | purified BAP1, Ub-ethyl ester hydrolysis, HPLC; hits give low values | AID 753 | shares compounds with BAP1 block;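 active means percent of control activity at or below 60%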
The depositor's hits bear a star; i = inactive; . = no result given; + = active, no number. Only some compounds are listed: those with a hit (about 0.66% of all), similar ones and a draw of the others.

SMILES	AP complement	Ec RNAP inh	BAP1 block	BAP1 inh conf
CC(=Nc1ccc2c(c1)CCC2)c1c(O)n(C2CCCCC2)c(=O)[nH]c1=O	8	8	.	.
CCCCn1c(=O)c(C(=O)Nc2nc3ccccc3[nH]2)c(O)c2ccccc21	-4	9	+	.
CCn1nc(-c2cccs2)nc2c(=O)n(C)c(=O)nc1-2	-5	9	+	94
CCCCn1c(=O)c(C(=O)Nc2cnccn2)c(O)c2ccccc21	-7	6	i	.
N[C@@H](CCl)C(=O)O	.	.	i	.
NC(Cc1cc(O)c(O)cc1O)C(=O)O (centres undefined)	.	.	+	.
CC(=O)Oc1ccc(OC(C)=O)c2c1C1(Cl)C(Cl)=C(Cl)C2(Cl)C1(Cl)Cl	.	.	i	.
CCC(=Nc1ccc2c(c1)CCC2)c1c(O)n(C2CCCCC2)c(=O)[nH]c1=O	7	1	+	84
